These results are taken from ChEMBL document CHEMBL1131119, “N'-Phenylindol-3-ylglyoxylohydrazide derivatives: synthesis, structure-activity relationships, molecular modeling studies, and pharmacological action on brain benzodiazepine receptors” (J Med Chem, 1998).

Active and inactive are the calls of the source. The rule behind the calls is not given here.

Experiment [1] deals with GABA-A receptor; anion channel (Bos taurus) (UniProt P10063+P08220+P20237+P08219+P10064+P22300). To be noted: Brain membranes, at 0.5 µM.
Experiment [2] addresses GABA-A receptor; anion channel. In words: Inhibition of [3H]-Ro- 15-1788 binding to GABA-A benzodiazepine receptor of bovine brain membranes. Type of experiment: cell membranes, Bos taurus. The method, boiled down: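 Bovine cerebral cortex membranes, freeze–thawed and washed in 50 mM Tris-citrate pH 7.4; competition against [3H]Ro 15-1788 by filtration. […] Ki as mean ± SEM of three determinations.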

For experiment [3], the system named is Mus musculus. Put plainly: Convulsant effect in mice following subconvulsant PTZ(40 mg/kg, sc) dose, ineffective to 250 mg/kg. Type of experiment: functional, organism-based. On the set-up: dose 250 mg/kg.
The subject of experiment [4] is Mus musculus. In words: Antagonistic effect against the anticonvulsant Diazepam (2.5 mg/kg, ip) effect in mice after PTZ (80mg/kg, sc) dose, ineffective to 250 mg/kg. Type of experiment: functional, organism-based. On the set-up: dose 250 mg/kg.
In experiment [5] the test system is Mus musculus. In words: Antagonistic effect against PTZ (80 mg/kg, sc) convulsant action in mice. Type of experiment: functional.
Experiment [6] relates to Mus musculus. Put plainly: Antagonistic effect against the anticonvulsant Diazepam (2.5 mg/kg, ip) effect in mice after PTZ (80 mg/kg, sc) dose. Format: functional.
The test system of experiment [7] is Mus musculus. In words: Convulsant effect in mice following subconvulsant PTZ(40 mg/kg, sc) dose. Format: functional. In a few lines:
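Groups of 10 mice were given graded ip doses (up to 250 mg/kg) in 20% dilute Emulphor–80% saline, or vehicle alone. A subconvulsant dose of PTZ (40 mg/kg sc) followed 30 min later. ED50 was the dose inducing convulsions in 50% of mice. Values are means of at least three determinations.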

Experiment [8] deals with Mus musculus. Put plainly: Antagonistic effect against PTZ (80 mg/kg, sc) convulsant action in mice (ineffective). Type of experiment: functional, organism-based. The method, boiled down:
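Groups of 10 mice received graded ip doses (up to 250 mg/kg), suspended in 20% dilute Emulphor (1:1 w/w with ethanol)–80% saline, or vehicle alone. PTZ 80 mg/kg sc followed 30 min later. ED50 was the dose protecting 50% of mice from convulsions. Values are means of at least three determinations.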

As usually defined, the Ki is a dissociation constant, usually derived from enzyme kinetics or from competition with a known ligand. Low values mean higher affinity, high ones lower affinity. As to `Cc1ccc(NNC(=O)C(=O)c2c[nH]c3ccccc23)cc1`, in experiment [1], the Clonazepam came to 9%. Besides, the Ki in experiment [2] came out at 290 nM.
Consider `Cc1cccc(NNC(=O)C(=O)c2c[nH]c3ccccc23)c1`, for which the Clonazepam in experiment [1] came out at 20%. The same molecule had a Ki in experiment [2] of 510 nM.
One may read the ED50 as the dose that gives a 50% effect, or the effect in half of the subjects. For `O=C(NNc1ccc([N+](=O)[O-])cc1)C(=O)c1c[nH]c2ccccc12`, the Clonazepam in experiment [1] came to 20%. Also, in experiment [3], the Proconvulsant action result was “inactive”. Besides, the Diazepam antagonism entry in experiment [4] is “inactive”. The molecule also yielded a Ki in experiment [2] of 11 nM. Moreover, the ED50 in experiment [5] was found to be 10 mg/kg.
Molecule `Cn1cc(C(=O)C(=O)NNc2ccccc2)c2ccccc21` showed a Ki in experiment [2] of 1200 nM.
Turning to `O=C1CN=C(c2ccccc2Cl)c2cc([N+](=O)[O-])ccc2N1`, the Clonazepam in experiment [1] turned out to be 100%.
`Cn1cc(C(=O)C(=O)NNc2ccc([N+](=O)[O-])cc2)c2ccccc21` gave a Ki in experiment [2] of 455 nM.
Molecule `CN1C(=O)CN=C(c2ccccc2)c2cc(Cl)ccc21` [DIAZEPAM] gave an ED50 in experiment [5] of 0.4 mg/kg.
In experiment [6], `COC(=O)c1cc2c(cn1)[nH]c1ccccc12` [BETA-CCM] yielded a Diazepam antagonism of 0.02. The molecule also gave a Proconvulsant action in experiment [7] of 19.4. Besides, in experiment [8], the ED50 entry is “inactive”.
On to `O=C(NNc1ccccc1)C(=O)c1c[nH]c2ccccc12`, for which the Clonazepam in experiment [1] amounted to 20%. The molecule also yielded a Ki in experiment [2] of 203 nM.
Regarding `O=C(NNc1ccc(F)cc1)C(=O)c1c[nH]c2ccccc12`, in experiment [1], the Clonazepam came out at 18%. Besides, the Proconvulsant action entry in experiment [3] was “inactive”. Also, the Diazepam antagonism entry in experiment [4] is “inactive”. Further, the Ki in experiment [2] came to 57 nM. Also, the ED50 in experiment [5] was 60 mg/kg.
For the molecule `COc1ccc(NNC(=O)C(=O)c2c[nH]c3ccccc23)cc1`, the Clonazepam in experiment [1] is 17%. The molecule further displayed a Ki in experiment [2] of 430 nM.
Molecule `CCOC(=O)c1ncn2c1CN(C)C(=O)c1cc(F)ccc1-2` [FLUMAZENIL] had a Diazepam antagonism in experiment [6] of 0.3. For the same molecule, the Proconvulsant action result in experiment [3] was “inactive”.
As for `O=C(NNc1ccc(O)cc1)C(=O)c1c[nH]c2ccccc12`, in experiment [2], the Ki is 3400 nM.
The molecule `CN(NC(=O)C(=O)c1c[nH]c2ccc([N+](=O)[O-])cc12)c1ccccc1` showed a Clonazepam in experiment [1] of 53%. The Proconvulsant action result in experiment [3] is “inactive”. In addition, the Diazepam antagonism result in experiment [4] is “inactive”. For the same molecule, in experiment [2], the inhibition constant Ki was 2400 nM. In addition, the ED50 in experiment [5] is 25 mg/kg.
The molecule `O=C(NNc1ccc(Cl)cc1)C(=O)c1c[nH]c2ccccc12` registered a Clonazepam in experiment [1] of 16%. The Proconvulsant action entry in experiment [3] is “inactive”. In experiment [4], the Diazepam antagonism entry is “inactive”. This molecule displayed a Ki in experiment [2] of 62 nM. In experiment [5], this molecule yielded an ED50 of 25 mg/kg.
